Assay results: ChEMBL document CHEMBL1142461, “In vitro biological evaluation of novel 7-O-dialkylaminoalkyl cytotoxic pectolinarigenin derivatives against a panel of human cancer cell lines” (Bioorg Med Chem Lett, 2008)

Columns and labels:
[1] = system: C32; assay: Antiproliferative activity against human C32 cells after 48 hrs by sulforhodamine B assay; assay type: functional, cell-based; conditions: C32, 48 h
Method in brief: (§1)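 Cells grown in RPMI 1640 (ACHN, C32, COR-L23) or DMEM (142BR, A375, A549, Caco-2, Huh-7D12), seeded and allowed to attach for 24 h. Then exposed 48 h to six serial dilutions (DMSO ≤0.5% final, matched in solvent controls), in six replicates. Fixed with ice-cold 40% TCA for 1 h at 4 °C and SRB-stained, read at 564 nm. Survival taken as % of untreated control; IC50 from dose–response curve; mean ± SD.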

[2] = system: COR-L23; assay: Antiproliferative activity against human COR-L23 cells after 48 hrs by sulforhodamine B assay; assay type: functional, cell-based; conditions: COR-L23, 48 h; method in brief: as §1
[3] = system: A549; assay: Antiproliferative activity against human A549 cells after 48 hrs by sulforhodamine B assay; assay type: functional, cell-based; conditions: A549, 48 h; method in brief: as §1
[4] = system: A-375; assay: Antiproliferative activity against human A375 cells after 48 hrs by sulforhodamine B assay; assay type: functional, cell-based; conditions: A-375, 48 h; method in brief: as §1
[5] = system: Caco-2; assay: Antiproliferative activity against human Caco-2 cells after 48 hrs by sulforhodamine B assay; assay type: functional, cell-based; conditions: Caco-2, 48 h; method in brief: as §1
[6] = Partition coefficient, log P of the compound; assay type: physicochemical; conditions: octanol/water
[7] = system: ACHN; assay: Antiproliferative activity against human ACHN cells after 48 hrs by sulforhodamine B assay; assay type: functional, cell-based; method in brief: as §1
[8] = Antiproliferative activity against human Huh-7D12 cells after 48 hrs by sulforhodamine B assay; assay type: functional, cell-based; conditions: Huh-7D12, 48 h; method in brief: as §1
[9] = Antiproliferative activity against human 142BR cells after 48 hrs by sulforhodamine B assay; assay type: functional, cell-based; method in brief: as §1

| Compound | IC50 [1] | IC50 [2] | IC50 [3] | IC50 [4] | IC50 [5] | logP [6] | IC50 [7] | IC50 [8] | IC50 [9] |
| --- | --- | --- | --- | --- | --- | --- | --- | --- | --- |
| COc1ccc(-c2cc(=O)c3c(O)c(OC)c(OCCCN(C)C)cc3o2)cc1 | 8.9 µM | 7.2 µM | 7.4 µM | 7.7 µM | > 100 µM | 2.4 | 10.8 µM | > 100 µM | > 100 µM |
| COc1ccc(-c2cc(=O)c3c(O)c(OC)c(OCCN(C)C)cc3o2)cc1 | > 100 µM | 9.2 µM | 13.2 µM | > 100 µM | > 100 µM | 2.3 | 10.5 µM | > 100 µM | > 100 µM |
| COc1ccc(-c2cc(=O)c3c(O)c(OC)c(OCCN4CCCC4)cc3o2)cc1 | 54.7 µM | > 100 µM | > 100 µM | 38.6 µM | > 100 µM | 2.6 | 12.7 µM | > 100 µM | > 100 µM |
| COc1ccc(-c2cc(=O)c3c(O)c(OC)c(OCCN4CCCCC4)cc3o2)cc1 | 63.6 µM | 34.1 µM | 44.9 µM | 52.3 µM | 78.6 µM | 3 | 92.6 µM | > 100 µM | > 100 µM |
| COc1ccc(-c2cc(=O)c3c(O)c(OC)c(OCCN4CCOCC4)cc3o2)cc1 | 47.6 µM | 39.5 µM | 85.1 µM | 58.8 µM | > 100 µM | 1.9 | 55.7 µM | > 100 µM | > 100 µM |
| CCN(CC)CCOc1cc2oc(-c3ccc(OC)cc3)cc(=O)c2c(O)c1OC | > 100 µM | 41.9 µM | 59.9 µM | > 100 µM | > 100 µM | 3 | 54.1 µM | > 100 µM | > 100 µM |
| COc1ccc(-c2cc(=O)c3c(O)c(OC)c(O)cc3o2)cc1 [PECTOLINARIGENIN] | 7 µM | 4.1 µM | 5.6 µM | 8.2 µM | 5.3 µM | 2 | 15.2 µM | > 100 µM | > 100 µM |
| COc1ccc(-c2cc(=O)c3c(O)c(OC)c(O[C@@H]4O[C@H](CO[C@@H]5O[C@@H](C)[C@H](O)[C@@H](O)[C@H]5O)[C@@H](O)[C@H](O)[C@H]4O)cc3o2)cc1 [PECTOLINARIN] | 7.2 µM | 5 µM | 38.8 µM | 32.9 µM | 6.2 µM | -0.7 | 17.2 µM | 50.8 µM | > 100 µM |
